Only some compounds are listed: those with a hit (about 3.4% of all), similar ones and a draw of the others.
CHRM1 antagonist: antagonists of human M1 muscarinic receptor. CHO-K1 hM1, Fluo-8 calcium fluorescence, ACh EC80 antagonist. inhibition, % at 3 µM. hit rate 1.3% among 360,000. AID 588852;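 active = percent inhibition above its own plate's cutoff, namely the mean of that plate's compound wells plus 3 SD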;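 note: peak over basal fluorescence ratio during 140 s after agonist addition; 0% = ACh EC80 plus DMSO and 100% = DMSO alone without agonist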
M1 ag: activates human CHRM1 receptor; activation, % at 3 µM; CHO-K1 hM1, Fluo-8 calcium fluorescence, agonist mode; 0% DMSO, 100% acetylcholine EC100; P11229; hit rate 0.33% among 360,000;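 active = activation above the run's mean compound activation plus 3 SD, cut at about 16% in these data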;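 note: peak over basal fluorescence ratio within a 140 s kinetic read after compound addition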
TAAR1 ag: agonists of human TAAR1. activation, % at 3 µM. hit rate 0.99% among 360,000. Q96RJ0. CHO RD-HGA16 TAAR1, Fluo-8 calcium fluorescence; vehicle wells 0%, saturating PEA agonist 100%;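 active = activation above the mean activation of all test compounds in the run plus 3 SD, cut at about 38% in these data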
Target sequence (Q96RJ0 whole entry, looked up): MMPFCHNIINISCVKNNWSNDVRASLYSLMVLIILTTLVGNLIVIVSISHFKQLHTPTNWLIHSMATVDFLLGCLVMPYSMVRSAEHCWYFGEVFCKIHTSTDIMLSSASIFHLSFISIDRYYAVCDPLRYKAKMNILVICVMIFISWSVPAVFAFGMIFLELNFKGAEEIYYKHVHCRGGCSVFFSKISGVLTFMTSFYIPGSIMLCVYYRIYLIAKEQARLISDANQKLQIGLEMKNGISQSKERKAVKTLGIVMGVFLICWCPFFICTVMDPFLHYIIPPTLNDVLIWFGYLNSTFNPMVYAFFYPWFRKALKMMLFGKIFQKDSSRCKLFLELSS
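Test system: RD-HGA16 (CHO) cells co-expressing Gα16 and hTAAR1 | Doses: Single dose, 3 µM | Schedule: 17-24 h seeding, 75 min 37 °C dye, 30 min RT | Evaluation: % activation from peak over basal fluorescence ratio, DMSO-to-PEA scaled | Technique: Kinetic Fluo-8 calcium fluorescence | Benchmarks: Low control DMSO, high control PEA (EC100)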
CHRM1 PAM: human CHRM1 positive allosteric modulation. P11229. CHO-K1 hM1, Fluo-8 calcium fluorescence, ACh EC20; 0% = ACh EC20, 100% = maximal ACh. activation, % at 3 µM. hit rate 0.088% among 360,000. AID 588819; in the data active = activation above about 19%, passing the limit was not always enough
TAAR1 antag: human TAAR1 antagonism; Q96RJ0; inhibition, % at 3 µM; hit rate 1.5% among 360,000; CHO RD-HGA16 TAAR1, Fluo-8 calcium fluorescence, antagonist;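 active = inhibition above a per-plate cutoff, the mean inhibition of test compounds on that plate plus 3 SD, cut at about 49% in these data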;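 note: 0% = DMSO plus EC80 beta-PEA response and 100% = DMSO alone without agonist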
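test system = CHO RD-HGA16 cells bearing hTAAR1 | replication = singlicate | controls = DMSO-only wells and EC80 β-PEA-stimulated wells | reagent = EC80 β-phenethylamine stimulus | read-out basis = percent inhibition of PEA-evoked calcium signal, max/basal emission ratio | schedule = seeding 17-24 h prior, 75-min 37 °C, 30-min RT dye loading | signal = kinetic Fluo-8 calcium fluorescence measurement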
TAAR1 ag conf: confirmation of human TAAR1 agonists. activation, % at 3 µM. hit rate 82% among 2,400. CHO RD-HGA16 TAAR1, Fluo-8 calcium fluorescence; scaled: DMSO 0%, maximal phenethylamine 100%. shares compounds with TAAR1 ag. AID 651783;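 active = activation above a cutoff set at the run's mean compound activation plus 3 SD, cut at about 39% in these data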
Ga16 ag counter: nonselective agonist in parental cells, TAAR1 agonist counter-screen; shares compounds with TAAR1 ag; CHO-Ga16 parental, Fluo-8 calcium fluorescence; normalized to maximal ATP response, DMSO zero; activation, % at 3 µM; hit rate 50% among 2,400;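 active = activation above the run cutoff, the mean activation over all tested wells plus 3 SD, cut at about 12% in these data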;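 note: 0% = DMSO wells and 100% = maximal ATP response on the peak over basal ratio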
TAAR1 desensitize: TAAR1 response desensitization, agonist counter-screen; CHO RD-HGA16 hTAAR1, Fluo-8 calcium, beta-PEA response inhibition; hit rate 46% among 2,400; shares compounds with TAAR1 ag; inhibition, % at 3 µM;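 active = inhibition above the run cutoff, the mean inhibition of all test compounds plus 3 SD, cut at about 49% in these data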;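 note: beta-PEA stimulus applied at its EC80; loss of beta-PEA calcium signal after compound pretreatment read as receptor desensitization; 0% = DMSO with beta-PEA at EC80 and 100% = DMSO alone without agonist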
Ga16 nonsel ant: nonselective Ga16 antagonist in TAAR1 agonist counter-screen; inhibition, % at 3 µM; hit rate 39% among 2,400; AID 651952; CHO-Ga16 ATP-induced calcium, Fluo-8 fluorescence; shares compounds with TAAR1 ag;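 active = inhibition above the plate's mean compound inhibition plus 3 SD, computed per plate, cut at about 22% in these data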;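 note: 0% = EC80 ATP with DMSO and 100% = DMSO wells without ATP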
The depositor's hits bear a star; . = not tested or not shown.

SMILES | CHRM1 antagonist | M1 ag | TAAR1 ag | CHRM1 PAM | TAAR1 antag | TAAR1 ag conf | Ga16 ag counter | TAAR1 desensitize | Ga16 nonsel ant
CCOC(=O)C1CCNC(=O)C1=O (stereo unspecified) | -9 | -2 | 0 | 9 | 2 | . | . | . | .
Cc1nc(NCCc2ccccc2)c2nnn(Cc3ccccc3)c2n1 | 20 | 1 | 51* | -9 | 45 | 77* | 15* | 45 | 2
O=C(Oc1ccc(/C=N/Nc2ccccc2)cc1)c1ccccc1 | 3 | -5 | 0 | 0 | -10 | . | . | . | .
CCOc1ccc(-c2c(C(=O)N/N=C/c3ccc(OC(C)C)cc3)nnn2-c2nonc2N)cc1 | 5 | 21* | 116* | 10 | 6 | 118* | 75* | 46 | 37*
COc1ccc(N(Cc2cc3ccccc3[nH]c2=O)S(=O)(=O)c2ccccc2)cc1 | 14 | -2 | 3 | -5 | 33 | . | . | . | .
Cc1cccc(-c2cc3nc(C)cc(N4CC(C)CC(C)C4)n3n2)c1 (stereo unspecified) | -33 | -2 | 70* | 0 | -15 | 82* | 7 | 30 | -2
CC(C)c1ccc(NC(=O)C2(C)Cc3c(-c4ccc(C(N)=O)cc4)ccnc3O2)cc1 (stereo unspecified) | -14 | -2 | 7 | 9 | -33 | . | . | . | .
CC(C)(C)c1ccc(C2(C)NC(=O)N(CC(=O)c3ccc[nH]3)C2=O)cc1 (stereo unspecified) | -1 | 12 | 56* | 17 | -13 | 35 | 13* | 22 | 18
Cc1ccccc1NC(=O)CC1SC(=O)N(c2ccccc2)C1=O (stereo unspecified) | -16 | -1 | 50* | 1 | -7 | 17 | 2 | 14 | 11
Cc1ccc(S(=O)(=O)n2nc(OC(=O)c3ccccc3C)cc2N)cc1 | 3 | -5 | 48* | -2 | 13 | 53* | 32* | 14 | 23*
Cc1ccc(Nc2cc(C)nc(N3CCOCC3)n2)cc1 | -14 | -6 | 42* | 4 | -6 | 35 | 1 | 19 | 6
CCc1ccc(OCC(=O)Nc2ccncc2)c(Br)c1 | 13 | 0 | 4 | -5 | 4 | . | . | . | .
COc1cccc2c(=O)n(CC(=O)Nc3cccc(F)c3)ccc12 | -9 | -1 | 61* | 9 | 26 | 46* | 40* | 16 | 12
O=C(NCc1ccc2c(c1)OCO2)c1ccccc1 | -18 | -3 | 1 | 10 | -15 | . | . | . | .
COc1ccc(CNC(=O)[C@@H](Cc2ccccc2)NC(=O)[C@H]2O[C@@H](n3cnc4c(=O)[nH]c(N)nc43)[C@H](O)[C@@H]2O)cc1 | . | . | 1 | . | -12 | . | . | . | .
Cc1nn(Cc2ccccc2Cl)c(C)c1NC(=O)c1cc(-c2ccc(F)cc2)on1 | 2 | -8 | 55* | -6 | 63* | 21 | 8 | 53* | 26*
Cc1ccc(S(=O)(=O)n2ccc(OC(=O)c3cccs3)n2)cc1 | 9 | -4 | 99* | -3 | 19 | 81* | 45* | 26 | 21
CC(Oc1ccc(Cl)cc1)C(=O)Nc1ccc(S(=O)(=O)N2CCOCC2)cc1 (stereo unspecified) | 8 | 38* | 110* | -3 | 48 | 114* | 72* | 75* | 42*
COc1ccc(C[C@@H]2CN3C(=NC[C@@H]3C)N2CCNC(=O)c2ccc(C)c(Br)c2)cc1 | 40* | -13 | 45* | -37 | 4 | 54* | 15* | 6 | 11
CC(C)C[C@@H](CN1CCC[C@H]1CN1C(=O)C(=O)NC[C@@H]1Cc1ccccc1)N1C[C@H](Cc2ccc(O)cc2)N(CC2CCCCCC2)C(=O)C1=O | . | . | 0 | . | -10 | . | . | . | .
c1ccc(CCN=C2CCCc3c2[nH]c2ccccc32)cc1 | -6 | -3 | 95* | 7 | 96* | 99* | 0 | 101* | 9
CCOc1ccc2noc3c2c1C(=O)c1ccccc1-3 | 6 | 22* | 69* | 0 | 43 | 26 | 36* | 28 | 40*
COc1ccc(CC(=O)NC(=S)NNC(=O)COc2c(C)cccc2C)cc1 | 0 | 6 | 94* | 8 | 53* | 93* | 61* | 64* | 47*
CCc1nc2c(c(=O)c3ccccc3n2C)c(=O)n1C1CCCCCC1 | 17 | 1 | 66* | -21 | -3 | 74* | 55* | 30 | 13
CCOc1ccc(-c2c(C(=O)N/N=C/c3ccc(Cl)cc3)nnn2-c2nonc2N)cc1 | -7 | 5 | 107* | 13 | 26 | 113* | 70* | 45 | 13
SMILES | CHRM1 antagonist | M1 ag | TAAR1 ag | CHRM1 PAM | TAAR1 antag | TAAR1 ag conf | Ga16 ag counter | TAAR1 desensitize | Ga16 nonsel ant
Cc1sc2ncn(CC(=O)NCc3ccccc3)c(=O)c2c1C | -29 | 0 | 2 | 20 | 1 | . | . | . | .
COc1ccc2c(c1)C(=O)O[C@@H](c1ccccc1)C[C@@H](O)C(=O)CC2 | . | . | 2 | . | 9 | . | . | . | .
Cn1c(NCCc2ccccc2)cc(=O)n(C)c1=O | -16 | -3 | . | 12 | . | . | -1 | . | 11
O=S1(=O)N[C@H](Cc2ccccc2)COc2cccc(F)c21 | . | . | -1 | . | 5 | . | . | . | .
COCCNc1ncnc2c1ncn2[C@H]1CN(CCc2ccccc2)C[C@@H](CO)O1 | 0 | -3 | 46* | 0 | -22 | 48* | 0 | 13 | 6
O=C(Nc1nc2c(Cl)ccc(Cl)c2s1)c1ccco1 | -5 | 2 | 114* | 7 | 70* | 107* | 89* | 92* | 62*
CSc1ncnc2c1ncn2CCCNCCc1ccccn1 | -11 | -8 | 69* | 5 | -4 | 82* | 4 | 19 | 4
CN(CC(=O)Nc1ccc(F)c(F)c1F)C(=O)c1cc(-c2ccncc2)nc2ccccc12 | 12 | -3 | 18 | -6 | 36 | . | . | . | .
CS(=O)(=O)c1ccc(Nc2nc(C(N)Cc3ccc(C(F)(F)F)cc3)cs2)cc1 (stereo unspecified) | -13 | 0 | 17 | 15 | 32 | . | . | . | .
